# Data as given in ChEMBL document CHEMBL4689842, “EUbOPEN Chemogenomics Library wave 1” (2021).
# Where “and” joins values, the source holds several entries; their conditions need not be identical. Equal entries are not always repeated.
# System: Fibroblast
# Assay: Multiplex assay against human fibroblast
# Format: toxicity, cell-based
# Outline: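 Cells stained live at seeding with Hoechst33342, BioTracker Green Microtubule Cytoskeleton Dye, MitoTracker Red and Annexin V Alexa Fluor 680 were imaged on a CQ1 microscope at 37°C and 5% CO2 after compound addition. Their classification by CellPathfinder machine-learning gating ran from Hoechst high-intensity objects versus normal cells, to healthy, pyknosed or fragmented nuclei among normal cells, to mitotic or apoptotic among pyknosed cells. Tubulin, mitochondrial-mass and membrane-permeability phenotypes are per cents of healthy-nucleus cells.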
# [1] = 12 h, 1 µM, compound concentration 1 uM, replicate 1
# [2] = 12 h, 1 µM, compound concentration 1 uM, replicate 2
# [3] = 12 h, 10 µM, compound concentration 10 uM, replicate 1
# [4] = 12 h, 10 µM, compound concentration 10 uM, replicate 2
# [5] = 24 h, 1 µM, compound concentration 1 uM, replicate 1
# [6] = 24 h, 1 µM, compound concentration 1 uM, replicate 2
# [7] = 24 h, 10 µM, compound concentration 10 uM, replicate 1
# [8] = 24 h, 10 µM, compound concentration 10 uM, replicate 2
# [9] = 48 h, 1 µM, compound concentration 1 uM, replicate 1
# [10] = 48 h, 1 µM, compound concentration 1 uM, replicate 2
# [11] = 48 h, 10 µM, compound concentration 10 uM, replicate 1
# [12] = 48 h, 10 µM, compound concentration 10 uM, replicate 2
compound,measurement,setting,value
CCc1nn(CCCN2CCN(c3cccc(Cl)c3)CC2)c(=O)n1CCOc1ccccc1.Cl [NEFAZODONE HYDROCHLORIDE],Population Apoptotic (%),[1],60%
same,Population Fragmented Nuclei (%),[1],16%
same,Population Healthy Nuclei (%),[1],47%
same,Population Hoechst High Intensity Objects (%),[1],13%
same,Population Membrane Permeable-Phenotype (%),[1],31%
same,Population Mitochondria Different-Phenotype (%),[1],10%
same,Population Mitotic Cells (%),[1],40%
same,Population Normal (%),[1],86%
same,Population Pyknosed Nuclei (%),[1],35%
same,Population Tubulin-Different-Phenotype (%),[1],75%
same,Total Cell Count,[1],176
same,Population Apoptotic (%),[2],0%
same,Population Fragmented Nuclei (%),[2],8%
same,Population Healthy Nuclei (%),[2],89%
same,Population Hoechst High Intensity Objects (%),[2],6%
same,Population Membrane Permeable-Phenotype (%),[2],3%
same,Population Mitochondria Different-Phenotype (%),[2],9%
same,Population Mitotic Cells (%),[2],100%
same,Population Normal (%),[2],93%
same,Population Pyknosed Nuclei (%),[2],1%
same,Population Tubulin-Different-Phenotype (%),[2],29%
same,Total Cell Count,[2],68
same,Population Apoptotic (%),[3],81%
same,Population Fragmented Nuclei (%),[3],24%
same,Population Healthy Nuclei (%),[3],45%
same,Population Hoechst High Intensity Objects (%),[3],10%
same,Population Membrane Permeable-Phenotype (%),[3],1%
same,Population Mitochondria Different-Phenotype (%),[3],84%
same,Population Mitotic Cells (%),[3],18%
same,Population Normal (%),[3],89%
same,Population Pyknosed Nuclei (%),[3],30%
same,Population Tubulin-Different-Phenotype (%),[3],96%
same,Total Cell Count,[3],157
same,Population Apoptotic (%),[4],69%
same,Population Fragmented Nuclei (%),[4],9%
same,Population Healthy Nuclei (%),[4],69%
same,Population Hoechst High Intensity Objects (%),[4],3%
same,Population Membrane Permeable-Phenotype (%),[4],60%
same,Population Mitochondria Different-Phenotype (%),[4],97%
same,Population Mitotic Cells (%),[4],30%
same,Population Normal (%),[4],96%
same,Population Pyknosed Nuclei (%),[4],20%
same,Population Tubulin-Different-Phenotype (%),[4],97%
same,Total Cell Count,[4],61
same,Population Apoptotic (%),[5],52%
same,Population Fragmented Nuclei (%),[5],20%
same,Population Healthy Nuclei (%),[5],57%
same,Population Hoechst High Intensity Objects (%),[5],14%
same,Population Membrane Permeable-Phenotype (%),[5],16%
same,Population Mitochondria Different-Phenotype (%),[5],17%
same,Population Mitotic Cells (%),[5],47%
same,Population Normal (%),[5],85%
same,Population Pyknosed Nuclei (%),[5],22%
same,Population Tubulin-Different-Phenotype (%),[5],68%
same,Total Cell Count,[5],175
same,Population Apoptotic (%),[6],50%
same,Population Fragmented Nuclei (%),[6],8%
same,Population Healthy Nuclei (%),[6],85%
same,Population Hoechst High Intensity Objects (%),[6],2%
same,Population Membrane Permeable-Phenotype (%),[6],1%
same,Population Mitochondria Different-Phenotype (%),[6],15%
same,Population Mitotic Cells (%),[6],50%
same,Population Normal (%),[6],97%
same,Population Pyknosed Nuclei (%),[6],5%
same,Population Tubulin-Different-Phenotype (%),[6],33%
same,Total Cell Count,[6],71
same,Population Apoptotic (%),[7],80%
same,Population Fragmented Nuclei (%),[7],23%
same,Population Healthy Nuclei (%),[7],58%
same,Population Hoechst High Intensity Objects (%),[7],22%
same,Population Membrane Permeable-Phenotype (%),[7],3%
same,Population Mitochondria Different-Phenotype (%),[7],86%
same,Population Mitotic Cells (%),[7],20%
same,Population Normal (%),[7],77%
same,Population Pyknosed Nuclei (%),[7],18%
same,Population Tubulin-Different-Phenotype (%),[7],100%
same,Total Cell Count,[7],177
same,Population Fragmented Nuclei (%),[8],22%
same,Population Healthy Nuclei (%),[8],56%
same,Population Hoechst High Intensity Objects (%),[8],1%
same,Population Membrane Permeable-Phenotype (%),[8],80%
same,Population Mitochondria Different-Phenotype (%),[8],100%
same,Population Normal (%),[8],98%
same,Population Pyknosed Nuclei (%),[8],20%
same,Total Cell Count,[8],72
same,Population Apoptotic (%),[9],43%
same,Population Fragmented Nuclei (%),[9],30%
same,Population Healthy Nuclei (%),[9],58%
same,Population Hoechst High Intensity Objects (%),[9],19%
same,Population Membrane Permeable-Phenotype (%),[9],19%
same,Population Mitochondria Different-Phenotype (%),[9],5%
same,Population Mitotic Cells (%),[9],56%
same,Population Normal (%),[9],80%
same,Population Pyknosed Nuclei (%),[9],11%
same,Population Tubulin-Different-Phenotype (%),[9],51%
same,Total Cell Count,[9],178
same,Population Apoptotic (%),[10],50%
same,Population Healthy Nuclei (%),[10],67%
same,Population Hoechst High Intensity Objects (%),[10],13%
same,Population Membrane Permeable-Phenotype (%),[10],6%
same,Population Mitochondria Different-Phenotype (%),[10],14%
same,Population Mitotic Cells (%),[10],50%
same,Population Normal (%),[10],86%
same,Population Pyknosed Nuclei (%),[10],1%
same,Population Tubulin-Different-Phenotype (%),[10],71%
same,Total Cell Count,[10],127
same,Population Apoptotic (%),[11],85%
same,Population Fragmented Nuclei (%),[11],40%
same,Population Healthy Nuclei (%),[11],55%
same,Population Hoechst High Intensity Objects (%),[11],34%
same,Population Membrane Permeable-Phenotype (%),[11],1%
same,Population Mitochondria Different-Phenotype (%),[11],62%
same,Population Mitotic Cells (%),[11],14%
same,Population Normal (%),[11],65%
same,Population Pyknosed Nuclei (%),[11],4%
same,Population Tubulin-Different-Phenotype (%),[11],96%
same,Total Cell Count,[11],257
same,Population Apoptotic (%),[12],50%
same,Population Fragmented Nuclei (%),[12],43%
same,Population Healthy Nuclei (%),[12],54%
same,Population Hoechst High Intensity Objects (%),[12],25%
same,Population Membrane Permeable-Phenotype (%),[12],2%
same,Population Mitochondria Different-Phenotype (%),[12],59%
same,Population Mitotic Cells (%),[12],50%
same,Population Normal (%),[12],75%
same,Population Pyknosed Nuclei (%),[12],2%
same,Population Tubulin-Different-Phenotype (%),[12],95%
same,Total Cell Count,[12],232
CN1CCN(Cc2cc(NC(=O)c3ccc4c(c3)CN(c3ccccc3)CC4)cc(C(F)(F)F)c2)CC1,Population Apoptotic (%),[1],72% and 64%
same,Population Fragmented Nuclei (%),[1],42% and 27%
same,Population Healthy Nuclei (%),[1],43% and 53%
same,Population Hoechst High Intensity Objects (%),[1],27% and 18%
same,Population Membrane Permeable-Phenotype (%),[1],4% and 12%
same,Population Mitochondria Different-Phenotype (%),[1],6% and 7%
same,Population Mitotic Cells (%),[1],27% and 35%
same,Population Normal (%),[1],72% and 81%
same,Population Pyknosed Nuclei (%),[1],14% and 19%
same,Population Tubulin-Different-Phenotype (%),[1],30% and 14%
same,Total Cell Count,[1],315 and 180
same,Population Apoptotic (%),[2],75% and 40%
same,Population Fragmented Nuclei (%),[2],55% and 53%
same,Population Healthy Nuclei (%),[2],37% and 39%
same,Population Hoechst High Intensity Objects (%),[2],36% and 35%
same,Population Mitochondria Different-Phenotype (%),[2],13% and 31%
same,Population Mitotic Cells (%),[2],25% and 60%
same,Population Normal (%),[2],63% and 64%
same,Population Pyknosed Nuclei (%),[2],6%
same,Total Cell Count,[2],92 and 114
same,Population Apoptotic (%),[5],74% and 57%
same,Population Fragmented Nuclei (%),[5],33% and 27%
same,Population Healthy Nuclei (%),[5],52% and 58%
same,Population Hoechst High Intensity Objects (%),[5],41% and 15%
same,Population Membrane Permeable-Phenotype (%),[5],6% and 4%
same,Population Mitochondria Different-Phenotype (%),[5],25% and 10%
same,Population Mitotic Cells (%),[5],25% and 42%
same,Population Normal (%),[5],58% and 84%
same,Population Pyknosed Nuclei (%),[5],14% and 13%
same,Total Cell Count,[5],365 and 178
same,Population Apoptotic (%),[6],100% and 40%
same,Population Fragmented Nuclei (%),[6],57% and 61%
same,Population Healthy Nuclei (%),[6],33% and 32%
same,Population Hoechst High Intensity Objects (%),[6],39% and 37%
same,Population Membrane Permeable-Phenotype (%),[6],21% and 12%
same,Population Mitochondria Different-Phenotype (%),[6],15% and 16%
same,Population Normal (%),[6],60% and 62%
same,Population Pyknosed Nuclei (%),[6],8% and 6%
same,Population Tubulin-Different-Phenotype (%),[6],21% and 48%
same,Total Cell Count,[6],93 and 124
CNCc1ccccc1-c1csc([C@@H](C)Nc2nc(C)nc3cc(OC)c(OC)cc23)c1 [BAY-293],Population Apoptotic (%),[3],45% and 52%
same,Population Fragmented Nuclei (%),[3],29% and 38%
same,Population Healthy Nuclei (%),[3],45% and 27%
same,Population Membrane Permeable-Phenotype (%),[3],11% and 24%
same,Population Mitotic Cells (%),[3],54% and 47%
same,Population Normal (%),[3],58% and 87%
same,Population Pyknosed Nuclei (%),[3],24% and 33%
same,Population Apoptotic (%),[4],83% and 66%
same,Population Fragmented Nuclei (%),[4],50% and 52%
same,Population Healthy Nuclei (%),[4],17% and 31%
same,Population Hoechst High Intensity Objects (%),[4],34% and 42%
same,Population Membrane Permeable-Phenotype (%),[4],20% and 8%
same,Population Mitotic Cells (%),[4],16% and 33%
same,Population Normal (%),[4],65% and 57%
same,Population Pyknosed Nuclei (%),[4],32% and 16%
same,Population Tubulin-Different-Phenotype (%),[4],50% and 30%
same,Population Apoptotic (%),[7],89% and 38%
same,Population Fragmented Nuclei (%),[7],36% and 23%
same,Population Hoechst High Intensity Objects (%),[7],16% and 40%
same,Population Membrane Permeable-Phenotype (%),[7],11% and 4%
same,Population Normal (%),[7],83% and 59%
same,Population Pyknosed Nuclei (%),[7],56% and 28%
same,Population Tubulin-Different-Phenotype (%),[7],22% and 14%
same,Population Apoptotic (%),[8],66% and 90%
same,Population Fragmented Nuclei (%),[8],52% and 60%
same,Population Hoechst High Intensity Objects (%),[8],44%
same,Population Normal (%),[8],55%
same,Population Pyknosed Nuclei (%),[8],10% and 27%
same,Population Tubulin-Different-Phenotype (%),[8],38% and 20%
